Source: ChEMBL document CHEMBL2062467, “Design, synthesis, antimicrobial, anti-inflammatory and analgesic activity of novel isoxazolyl pyrimido[4,5-b]quinolines and isoxazolyl chromeno[2,3-d]pyrimidin-4-ones” (2012)
≈ marks a conversion by molar mass, not a printed value.

What was measured:
Assay type in all cases: functional
[1] = test system: Rhizoctonia solani; test: Antifungal activity against Rhizoctonia solani after 72 to 96 hrs by agar cup method
Method in brief: (§1)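 Agar cup assay on potato dextrose agar. Plates were spread with 0.5 mL of a one-week-old fungal spore suspension, and 6 mm cups were bored into the agar. Different concentrations of compound in acetone were added to the cups. Acetone and clotrimazole served as controls. Plates were held at room temperature for 72–96 h.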

[2] = test system: Chromobacterium violaceum; test: Antibacterial activity against Chromobacterium violaceum MTCC 2656 after 24 hrs by broth dilution method; conditions: MTCC 2656, 24 h
Method in brief: (§2)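 Broth dilution MIC in autoclaved nutrient broth tubes. Test compound was dissolved in acetone, and 100 mg/mL (so in the source) was added to the first tube, then serially diluted across the tubes.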

[3] = Antifungal activity against Verticillium dahliae after 72 to 96 hrs by agar cup method; method in brief: as §1
[4] = test system: Rattus norvegicus; test: Analgesic activity in Albino rat assessed as reaction time at 10 mg/kg, po after 2 hrs by Hot plate test
Method in brief: (§3)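 Hot plate test of central analgesia in rats, six per group, with a vehicle control group and an Indomethacin group (10 mg/kg po). Test compounds were given orally at 10 mg/kg. Reaction time was read at 0, 1 and 2 h. Values are the mean of six, ± S.E., also expressed as % increase over basal. Statistics used ANOVA/LSD; Dunnett's test vs control (P < 0.05).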

[5] = test system: Bacillus subtilis; test: Antibacterial activity against Bacillus subtilis MTCC 441 after 24 hrs by broth dilution method; conditions: MTCC 441, 24 h; method in brief: as §2
[6] = test system: Fusarium oxysporum; test: Antifungal activity against Fusarium oxysporum after 72 to 96 hrs by agar cup method; method in brief: as §1
[7] = test system: Klebsiella aerogenes; test: Antibacterial activity against Klebsiella aerogenes MTCC 39 after 24 hrs by broth dilution method; conditions: MTCC 39, 24 h; method in brief: as §2
[8] = test system: Pseudomonas aeruginosa; test: Antibacterial activity against Pseudomonas aeruginosa MTCC 741 after 24 hrs by broth dilution method; conditions: MTCC 741, 24 h; method in brief: as §2
[9] = test system: Alternaria solani; test: Antifungal activity against Alternaria solani after 72 to 96 hrs by agar cup method; method in brief: as §1
[10] = test system: Colletotrichum truncatum; test: Antifungal activity against Colletotrichum capsici after 72 to 96 hrs by agar cup method; method in brief: as §1
[11] = test system: Pythium aphanidermatum; test: Antifungal activity against Pythium aphanidermatum after 72 to 96 hrs by agar cup method; method in brief: as §1
[12] = test system: Lysinibacillus sphaericus; test: Antibacterial activity against Bacillus sphaericus MTCC 511 after 24 hrs by broth dilution method; conditions: MTCC 511, 24 h; method in brief: as §2
[13] = test system: Staphylococcus aureus; test: Antibacterial activity against Staphylococcus aureus MTCC 96 after 24 hrs by broth dilution method; conditions: MTCC 96, 24 h; method in brief: as §2
[14] = test system: Rattus norvegicus; test: Analgesic activity in Albino rat assessed as reaction time at 10 mg/kg, po after 1 hr by Hot plate test; method in brief: as §3

Structure (SMILES)	MIC [1]	MIC [2]	MIC [3]	Time [4]	MIC [5]	MIC [6]	MIC [7]	MIC [8]	MIC [9]	MIC [10]	MIC [11]	MIC [12]	MIC [13]	Time [14]
Cc1ccc2c(c1)C=C1C(=O)N(c3c(C)noc3/C=C/c3ccccc3)CN=C1O2	24 µg/mL (≈ 60.4 µM)	18 µg/mL (≈ 45.3 µM)	22 µg/mL (≈ 55.4 µM)	21.5 s	15 µg/mL (≈ 37.7 µM)	20 µg/mL (≈ 50.3 µM)	15 µg/mL (≈ 37.7 µM)	12 µg/mL (≈ 30.2 µM)	20 µg/mL (≈ 50.3 µM)	18 µg/mL (≈ 45.3 µM)	22 µg/mL (≈ 55.4 µM)	18 µg/mL (≈ 45.3 µM)	16 µg/mL (≈ 40.3 µM)	21.2 s
Cc1noc(/C=C/c2ccccc2)c1-n1c(C)nc2nc3ccccc3cc2c1=O	12 µg/mL (≈ 30.4 µM)	20 µg/mL (≈ 50.7 µM)	14 µg/mL (≈ 35.5 µM)	16.5 s	20 µg/mL (≈ 50.7 µM)	16 µg/mL (≈ 40.6 µM)	20 µg/mL (≈ 50.7 µM)	24 µg/mL (≈ 60.8 µM)	10 µg/mL (≈ 25.4 µM)	15 µg/mL (≈ 38 µM)	18 µg/mL (≈ 45.6 µM)	22 µg/mL (≈ 55.8 µM)	20 µg/mL (≈ 50.7 µM)	14.8 s
Cc1noc(/C=C/c2ccccc2)c1N1CN=C2Oc3ccccc3C=C2C1=O	12 µg/mL (≈ 31.3 µM)	18 µg/mL (≈ 46.9 µM)	18 µg/mL (≈ 46.9 µM)	15.7 s	18 µg/mL (≈ 46.9 µM)	16 µg/mL (≈ 41.7 µM)	18 µg/mL (≈ 46.9 µM)	14 µg/mL (≈ 36.5 µM)	20 µg/mL (≈ 52.2 µM)	20 µg/mL (≈ 52.2 µM)	18 µg/mL (≈ 46.9 µM)	12 µg/mL (≈ 31.3 µM)	16 µg/mL (≈ 41.7 µM)	17.7 s
COc1ccc(/C=C/c2onc(C)c2N2CN=C3Oc4ccc(Br)cc4C=C3C2=O)cc1	14 µg/mL (≈ 28.4 µM)	10 µg/mL (≈ 20.3 µM)	14 µg/mL (≈ 28.4 µM)	22.6 s	12 µg/mL (≈ 24.4 µM)	18 µg/mL (≈ 36.6 µM)	13 µg/mL (≈ 26.4 µM)	15 µg/mL (≈ 30.5 µM)	12 µg/mL (≈ 24.4 µM)	12 µg/mL (≈ 24.4 µM)	20 µg/mL (≈ 40.6 µM)	10 µg/mL (≈ 20.3 µM)	8 µg/mL (≈ 16.2 µM)	18.8 s
Cc1ccc(/C=C/c2onc(C)c2N2CN=C3Oc4ccc(Cl)cc4C=C3C2=O)cc1	11 µg/mL (≈ 25.5 µM)	18 µg/mL (≈ 41.7 µM)	10 µg/mL (≈ 23.2 µM)	24.7 s	14 µg/mL (≈ 32.4 µM)	9 µg/mL (≈ 20.8 µM)	18 µg/mL (≈ 41.7 µM)	11 µg/mL (≈ 25.5 µM)	8 µg/mL (≈ 18.5 µM)	12 µg/mL (≈ 27.8 µM)	9 µg/mL (≈ 20.8 µM)	16 µg/mL (≈ 37 µM)	15 µg/mL (≈ 34.7 µM)	19.1 s
Cc1noc(/C=C/c2ccccc2)c1N1CN=C2Oc3c(Br)cc(Br)cc3C=C2C1=O	6 µg/mL (≈ 11.1 µM)	8 µg/mL (≈ 14.8 µM)	8 µg/mL (≈ 14.8 µM)	23.4 s	9 µg/mL (≈ 16.6 µM)	9 µg/mL (≈ 16.6 µM)	5 µg/mL (≈ 9.24 µM)	6 µg/mL (≈ 11.1 µM)	7 µg/mL (≈ 12.9 µM)	10 µg/mL (≈ 18.5 µM)	8 µg/mL (≈ 14.8 µM)	7 µg/mL (≈ 12.9 µM)	8 µg/mL (≈ 14.8 µM)	23.3 s
Cc1noc(/C=C/c2ccccc2)c1N1CN=C2Oc3c(Cl)cc(Cl)cc3C=C2C1=O	15 µg/mL (≈ 33.2 µM)	16 µg/mL (≈ 35.4 µM)	18 µg/mL (≈ 39.8 µM)	21.9 s	15 µg/mL (≈ 33.2 µM)	16 µg/mL (≈ 35.4 µM)	17 µg/mL (≈ 37.6 µM)	15 µg/mL (≈ 33.2 µM)	14 µg/mL (≈ 31 µM)	16 µg/mL (≈ 35.4 µM)	22 µg/mL (≈ 48.6 µM)	14 µg/mL (≈ 31 µM)	16 µg/mL (≈ 35.4 µM)	28.3 s
Cc1noc(/C=C/c2ccccc2)c1-n1c(C)nc2nc3ccc(Cl)cc3cc2c1=O	11 µg/mL (≈ 25.6 µM)	5 µg/mL (≈ 11.7 µM)	9 µg/mL (≈ 21 µM)	21.5 s	8 µg/mL (≈ 18.7 µM)	8 µg/mL (≈ 18.7 µM)	7 µg/mL (≈ 16.3 µM)	10 µg/mL (≈ 23.3 µM)	10 µg/mL (≈ 23.3 µM)	11 µg/mL (≈ 25.6 µM)	15 µg/mL (≈ 35 µM)	16 µg/mL (≈ 37.3 µM)	9 µg/mL (≈ 21 µM)	21.2 s
COc1ccc(/C=C/c2onc(C)c2-n2c(C)nc3nc4ccccc4cc3c2=O)cc1	14 µg/mL (≈ 33 µM)	16 µg/mL (≈ 37.7 µM)	14 µg/mL (≈ 33 µM)	21.4 s	18 µg/mL (≈ 42.4 µM)	10 µg/mL (≈ 23.6 µM)	20 µg/mL (≈ 47.1 µM)	22 µg/mL (≈ 51.8 µM)	16 µg/mL (≈ 37.7 µM)	16 µg/mL (≈ 37.7 µM)	18 µg/mL (≈ 42.4 µM)	22 µg/mL (≈ 51.8 µM)	25 µg/mL (≈ 58.9 µM)	21.7 s
COc1ccc2c(c1)c(CC(=O)O)c(C)n2C(=O)c1ccc(Cl)cc1 [INDOMETHACIN]				22.4 s										21.8 s
Cc1ccc(/C=C/c2onc(C)c2-n2c(C)nc3nc4ccccc4cc3c2=O)cc1	14 µg/mL (≈ 34.3 µM)	15 µg/mL (≈ 36.7 µM)	12 µg/mL (≈ 29.4 µM)	21.1 s	19 µg/mL (≈ 46.5 µM)	12 µg/mL (≈ 29.4 µM)	18 µg/mL (≈ 44.1 µM)	23 µg/mL (≈ 56.3 µM)	10 µg/mL (≈ 24.5 µM)	18 µg/mL (≈ 44.1 µM)	15 µg/mL (≈ 36.7 µM)	23 µg/mL (≈ 56.3 µM)	25 µg/mL (≈ 61.2 µM)	21.3 s
COc1ccc(/C=C/c2onc(C)c2-n2c(C)nc3nc4ccc(Cl)cc4cc3c2=O)cc1	14 µg/mL (≈ 30.5 µM)	14 µg/mL (≈ 30.5 µM)	13 µg/mL (≈ 28.3 µM)	22.6 s	12 µg/mL (≈ 26.1 µM)	11 µg/mL (≈ 24 µM)	11 µg/mL (≈ 24 µM)	14 µg/mL (≈ 30.5 µM)	12 µg/mL (≈ 26.1 µM)	16 µg/mL (≈ 34.9 µM)	17 µg/mL (≈ 37 µM)	10 µg/mL (≈ 21.8 µM)	13 µg/mL (≈ 28.3 µM)	25.1 s
Clc1ccccc1C(c1ccccc1)(c1ccccc1)n1ccnc1 [CLOTRIMAZOLE]	25 µg/mL (≈ 72.5 µM)		26 µg/mL (≈ 75.4 µM)			28 µg/mL (≈ 81.2 µM)			22 µg/mL (≈ 63.8 µM)	20 µg/mL (≈ 58 µM)	30 µg/mL (≈ 87 µM)			
COc1ccc2c(c1)C=C1C(=O)N(c3c(C)noc3/C=C/c3ccccc3)CN=C1O2	12 µg/mL (≈ 29 µM)	18 µg/mL (≈ 43.5 µM)	20 µg/mL (≈ 48.4 µM)	13.4 s	18 µg/mL (≈ 43.5 µM)	12 µg/mL (≈ 29 µM)	17 µg/mL (≈ 41.1 µM)	24 µg/mL (≈ 58.1 µM)	18 µg/mL (≈ 43.5 µM)	17 µg/mL (≈ 41.1 µM)	23 µg/mL (≈ 55.6 µM)	12 µg/mL (≈ 29 µM)	22 µg/mL (≈ 53.2 µM)	21.3 s
Cc1ccc(/C=C/c2onc(C)c2-n2c(C)nc3nc4ccc(Cl)cc4cc3c2=O)cc1	12 µg/mL (≈ 27.1 µM)	12 µg/mL (≈ 27.1 µM)	11 µg/mL (≈ 24.8 µM)	22.3 s	12 µg/mL (≈ 27.1 µM)	10 µg/mL (≈ 22.6 µM)	14 µg/mL (≈ 31.6 µM)	10 µg/mL (≈ 22.6 µM)	13 µg/mL (≈ 29.4 µM)	14 µg/mL (≈ 31.6 µM)	10 µg/mL (≈ 22.6 µM)	11 µg/mL (≈ 24.8 µM)	10 µg/mL (≈ 22.6 µM)	20.8 s
O=C(O)c1cn(C2CC2)c2cc(N3CCNCC3)c(F)cc2c1=O [CIPROFLOXACIN]		20 µg/mL (≈ 60.4 µM)			20 µg/mL (≈ 60.4 µM)		22 µg/mL (≈ 66.4 µM)					24 µg/mL (≈ 72.4 µM)	28 µg/mL (≈ 84.5 µM)	
